Tests used:
[1] = Antitumor activity against mouse P1534 cells allografted in DBA2 mouse assessed as tumor growth inhibition at 0.20 mg/kg, ip administered daily for 8 to 10 days; assay type: functional; settings: route intraperitoneal, read-out: TGI
Method in brief: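 P1534(J) leukemia implanted sc in DBA2 mice; sulfate salts dosed ip daily for 8–10 days. Growth inhibition scored –, 0–25%; +, 26–50%; ++, 51–75%; +++, 76–100%; T, lethal to ≥5 of 10 animals per group. Average of one or more tests.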

Mus musculus [2] = assay: Toxicity in C3H mouse allografted with mouse Gardner lymphosarcoma assessed as lethality at 0.5 mg/kg, ip administered daily for 8 to 10 days; assay type: organism-based; set-up: dose 0.5 mg/kg, route intraperitoneal; settings: in vivo
Method in brief: (§1)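 Tumor-bearing mice given sulfate salts ip daily for 8–10 days; values are the average of one or more tests. Toxic means lethal to ≥5 of 10 animals per group.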

[3] = Antitumor activity against mouse Gardner lymphosarcoma allografted in C3H mouse assessed as tumor growth inhibition at 0.5 mg/kg, ip administered daily for 8 to 10 days; assay type: functional; settings: route intraperitoneal, read-out: TGI
Method in brief: (§2)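 Gardner lymphosarcoma in C3H mice; sulfate salts unless noted, given ip daily for 8–10 days, treatment starting 8 days after tumor implantation. Tumor growth inhibition scored as –, 0–25%; +, 26–50%; ++, 51–75%; +++, 76–100%; T, lethal to ≥5 of 10 animals per group. Average of one or more tests.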

[4] = Antitumor activity against mouse Gardner lymphosarcoma allografted in C3H mouse assessed as tumor growth inhibition at 0.125 mg/kg, ip administered daily for 8 to 10 days; assay type: functional; settings: route intraperitoneal, read-out: TGI; method in brief: as §2
[5] = Antitumor activity against mouse Gardner lymphosarcoma allografted in C3H mouse assessed as tumor growth inhibition at 0.25 mg/kg, ip administered daily for 8 to 10 days; assay type: functional; settings: route intraperitoneal, read-out: TGI; method in brief: as §2
[6] = Antitumor activity against mouse Gardner lymphosarcoma allografted in C3H mouse assessed as tumor growth inhibition at 0.10 mg/kg, ip administered daily for 8 to 10 days; assay type: functional; settings: route intraperitoneal, read-out: TGI; method in brief: as §2
Mus musculus [7] = assay: Toxicity in C3H mouse allografted with mouse Gardner lymphosarcoma assessed as lethality at 0.40 mg/kg, ip administered daily for 8 to 10 days; assay type: organism-based; set-up: dose 0.4 mg/kg, route intraperitoneal; settings: in vivo, 0.4 mg/kg; method in brief: as §1
[8] = Antitumor activity against mouse Ridgway osteogenic sarcoma allografted in AKR mouse assessed as tumor growth inhibition at 0.10 mg/kg, ip administered daily for 8 to 10 days compound treatment commenced 8 days after tumor implantation; assay type: functional; settings: route intraperitoneal, read-out: TGI
Mus musculus [9] = assay: Toxicity in AKR mouse allografted with mouse Ridgway osteogenic sarcoma assessed as lethality at 0.20 mg/kg, ip administered daily for 8 to 10 days compound treatment commenced 8 days after tumor implantation; assay type: organism-based; set-up: dose 0.2 mg/kg, route intraperitoneal; settings: in vivo, 0.2 mg/kg; method in brief: as §1
[10] = Antitumor activity against mouse Gardner lymphosarcoma allografted in C3H mouse assessed as tumor growth inhibition at 0.20 mg/kg, ip administered daily for 8 to 10 days; assay type: functional; settings: route intraperitoneal, read-out: TGI; method in brief: as §2
Mus musculus [11] = assay: Toxicity in AKR mouse allografted with mouse Ridgway osteogenic sarcoma assessed as lethality at 0.40 mg/kg, ip administered daily for 8 to 10 days compound treatment commenced 8 days after tumor implantation; assay type: organism-based; set-up: dose 0.4 mg/kg, route intraperitoneal; settings: in vivo, 0.4 mg/kg; method in brief: as §1
B16 [12] = assay: Antitumor activity against mouse B16 cells allografted in C57BL/6 mouse assessed as prolongation of host survival at 0.60 mg/kg, ip administered on days 1,5 and 9; assay type: functional; settings: route intraperitoneal
Method in brief: (§3)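 B16 melanoma cells (10⁶ inoculum) implanted ip in C57BL/6 mice; groups of 10. Sulfate salts unless noted, given ip on days 1, 5 and 9. Single test. Survival prolongation is expressed as percent versus controls, with survivors counted on day 60. Toxic means deaths of ≥5 of 10 animals before the first control death.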

P388/VCR [13] = assay: Antitumor activity against mouse P388/VCR cells allografted in B6D2F1 mouse assessed as increase in host lifespan at 0.90 mg/kg, ip administered on days 1, 5 and 9; assay type: functional; settings: dose 0.9 mg/kg; route intraperitoneal
Method in brief: (§4)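 P388/VCR leukemia in groups of 10 B6D2F1 mice, run at Lilly using the cell strain received from NCI. Sulfate salts given ip on days 1, 5 and 9. Read-out is percent increase in lifespan.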

CHO [14] = assay: Mitotic arrest in CHO cells assessed as increase in cell accumulation at 0.02 ug/ml; assay type: functional, Cricetulus griseus
Method in brief: (§5)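 Chinese hamster ovary cells in tissue culture, scored for mitotic arrest as increase in cells in mitotic arrest over control: +++, 40–50%; ++, 15–40%; +, 10–15%; ±, 7–10%; –, 3–7%. Cytotoxicity noted separately.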

CHO [15] = assay: Mitotic arrest in CHO cells assessed as increase in cell accumulation at 0.2 ug/ml; assay type: functional, Cricetulus griseus; method in brief: as §5
B16 [16] = assay: Antitumor activity against mouse B16 cells allografted in C57BL/6 mouse assessed as prolongation of host survival at 0.90 mg/kg, ip administered on days 1,5 and 9; assay type: functional; settings: route intraperitoneal; method in brief: as §3
Mus musculus [17] = assay: Toxicity in C57BL/6 mouse allografted with mouse B16 cells assessed as animal death at 1.20 mg/kg, ip administered on days 1,5 and 9; assay type: organism-based; set-up: dose 1.2 mg/kg, route intraperitoneal; settings: in vivo, 1.2 mg/kg; method in brief: as §3
P388/VCR [18] = assay: Antitumor activity against mouse P388/VCR cells allografted in B6D2F1 mouse assessed as increase in host lifespan at 0.60 mg/kg, ip administered on days 1, 5 and 9; assay type: functional; settings: dose 0.6 mg/kg; route intraperitoneal; method in brief: as §4
P388/VCR [19] = assay: Antitumor activity against mouse P388/VCR cells allografted in B6D2F1 mouse assessed as increase in host lifespan at 1.20 mg/kg, ip administered on days 1, 5 and 9; assay type: functional; settings: dose 1.2 mg/kg; route intraperitoneal; method in brief: as §4
CHO [20] = assay: Mitotic arrest in CHO cells assessed as increase in cell accumulation at 0.002 ug/ml; assay type: functional, Cricetulus griseus; method in brief: as §5
[21] = Antitumor activity against mouse Ridgway osteogenic sarcoma allografted in AKR mouse assessed as tumor growth inhibition at 0.05 mg/kg, ip administered daily for 8 to 10 days compound treatment commenced 8 days after tumor implantation; assay type: functional; settings: route intraperitoneal, read-out: TGI
Mus musculus [22] = assay: Toxicity in C3H mouse allografted with mouse Gardner lymphosarcoma assessed as lethality at 0.20 mg/kg, ip administered daily for 8 to 10 days; assay type: organism-based; set-up: dose 0.2 mg/kg, route intraperitoneal; settings: in vivo, 0.2 mg/kg; method in brief: as §1
Mus musculus [23] = assay: Toxicity in C3H mouse allografted with mouse Gardner lymphosarcoma assessed as lethality at 0.30 mg/kg, ip administered daily for 8 to 10 days; assay type: organism-based; set-up: dose 0.3 mg/kg, route intraperitoneal; settings: in vivo, 0.3 mg/kg; method in brief: as §1

Compound | inhibition in vivo at 0.1 mg/kg [6] | Activity (Mus musculus [7]) | inhibition in vivo at 0.1 mg/kg [8] | Activity (Mus musculus [9]) | inhibition in vivo at 0.2 mg/kg [10] | Activity (Mus musculus [11]) | also measured
CC[C@]1(O)C[C@H]2CN(CCc3c([nH]c4ccccc34)[C@@](C(=O)OC)(c3cc4c(cc3OC)N(C)[C@H]3[C@@](O)(C(=O)NC)[C@H](OC(C)=O)[C@]5(CC)C=CCN6CC[C@]43[C@@H]65)C2)C1.O=S(=O)(O)O |  |  |  |  |  |  | inhibition in vivo at 0.2 mg/kg [1]: 51%; Activity (Mus musculus [2]): Toxic
CC[C@]1(O)C[C@H]2CN(CCc3c([nH]c4ccccc34)[C@@](C(=O)OC)(c3cc4c(cc3OC)N(C)[C@H]3[C@@](O)(C(=O)NCCNC(C)=O)[C@H](OC(C)=O)[C@]5(CC)C=CCN6CC[C@]43[C@@H]65)C2)C1 |  |  |  |  |  |  | inhibition in vivo at 0.5 mg/kg [3]: 76%; inhibition in vivo at 0.125 mg/kg [4]: 0%; inhibition in vivo at 0.25 mg/kg [5]: 51%
CCNC(=O)[C@@]1(O)[C@H](O)[C@]2(CC)C=CCN3CC[C@@]4(c5cc([C@@]6(C(=O)OC)C[C@@H]7CN(CCc8c6[nH]c6ccccc86)C[C@](O)(CC)C7)c(OC)cc5N(C)[C@@H]14)[C@@H]32.O=S(=O)(O)O | 0% | Toxic | 0% | Toxic | 76% | Toxic | 
CC[C@]1(O)C[C@H]2CN(CCc3c([nH]c4ccccc34)[C@@](C(=O)OC)(c3cc4c(cc3OC)N(C)[C@H]3[C@@](O)(C(=O)NCCSC)[C@H](O)[C@]5(CC)C=CCN6CC[C@]43[C@@H]65)C2)C1.O=S(=O)(O)O | 0% | Toxic |  |  | 0% |  | survival at 0.6 mg/kg (B16 [12]): 163%; Activity (P388/VCR [13]): 42%; Activity (CHO [14]): 15%; Activity (CHO [15]): 15%; survival at 0.9 mg/kg (B16 [16]): 58%; Activity (Mus musculus [17]): Toxic; Activity (P388/VCR [18]): 20%; Activity (P388/VCR [19]): 6%; Activity (CHO [20]): 3%
CC[C@]1(O)C[C@H]2CN(CCc3c([nH]c4ccccc34)[C@@](C(=O)OC)(c3cc4c(cc3OC)N(C)[C@H]3[C@@](O)(C(=O)NC(C)C)[C@H](O)[C@]5(CC)C=CCN6CC[C@]43[C@@H]65)C2)C1.O=S(=O)(O)O | 0% | Toxic | 76% | Toxic |  | Toxic | inhibition in vivo at 0.05 mg/kg [21]: 0%; Activity (Mus musculus [22]): Toxic
CC[C@]1(O)C[C@H]2CN(CCc3c([nH]c4ccccc34)[C@@](C(=O)OC)(c3cc4c(cc3OC)N(C)[C@H]3[C@@](O)(C(=O)N(C)C)[C@H](O)[C@]5(CC)C=CCN6CC[C@]43[C@@H]65)C2)C1.O=S(=O)(O)O |  | Toxic | 0% | Toxic | 26% | Toxic | Activity (Mus musculus [23]): Toxic
CC[C@]1(O)C[C@H]2CN(CCc3c([nH]c4ccccc34)[C@@](C(=O)OC)(c3cc4c(cc3OC)N(C)[C@H]3[C@@](O)(C(=O)NCCCSC)[C@H](O)[C@]5(CC)C=CCN6CC[C@]43[C@@H]65)C2)C1.O=S(=O)(O)O | 0% | Toxic |  |  | 0% |  | survival at 0.6 mg/kg (B16 [12]): 101%; survival at 0.9 mg/kg (B16 [16]): 141%; Activity (Mus musculus [17]): Toxic

Reference: ChEMBL document CHEMBL3227917, “Structure-activity relationships of dimeric Catharanthus alkaloids. 2. Experimental antitumor activities of N-substituted deacetylvinblastine amide (vindesine) sulfates” (J Med Chem, 1979)
